Assay results pooled from the literature.
Protocols differ between the studies behind these lines.
Target: Cytochrome P450 2C19 (CYP2C19, Homo sapiens, UniProt P33261)
Effect on: enzyme activity
Action: inhibitor

| Structure (SMILES) | assay | system | setting | IC50 [µM] |
| --- | --- | --- | --- | --- |
| Nc1nc(N)c2nc(CNc3ccc(C(=O)c4ccccc4)cc3)cnc2n1 | luciferase |  |  | 25.1 |
| COc1ccc2c(Cc3ccccc3F)c3n(c(=O)c2c1OC)CCc1cc2c(cc1-3)OCO2 |  |  |  | 4.7 |
| COc1ccc2[nH]c([S+]([O-])Cc3ncc(C)c(OC)c3C)nc2c1 (stereo not drawn) | fluorescence |  |  | 32 |
| Cc1cc2c(F)c(Oc3ncnn4cc(OC[C@@H](C)O)c(C)c34)ccc2[nH]1 | fluorescence |  | 15 min | 3.64 |
| CCN(Cc1cnc2nc(N)nc(N)c2n1)c1ccc(C(=O)c2ccccc2)cc1 | luciferase |  |  | 0.282 |
| O=C(NCCN1CCCC1)c1cc(-c2ccc(CN3CCOCC3)cc2)nc2ccc(F)cc12 |  | human, liver microsomes |  | > 100 |
| C[C@H]1CN(c2n[nH]c3nc(N[C@H]4CC[C@H](NS(=O)(=O)CCC(F)(F)F)CC4)ncc23)CCO1 |  |  |  | > 100 |
| CC1=CC(=O)C(C(C)C)=CC1=O | fluorescence |  | pH 7.4 | 3.6 |
| CCCCCNC(=N)N/N=C/c1c[nH]c2ccc(OC)cc12 | fluorescence |  |  | 1.17 |
| C=CC(=O)Nc1cc(Nc2nccc(Nc3cc(Cl)c(F)cc3C(C)(C)O)n2)c(OC)cc1N1CC[C@@H](N(C)C)C1 |  | human, liver microsomes |  | > 30 |
| Cc1ccc2nc(-c3ccccc3)c(CNc3ccc(F)cc3)n2c1 |  |  |  | 0.93 |
| COC(=O)C1CCN(C(=O)c2ccc(N(Cc3ccccc3)Cc3cnc4nc(N)nc(N)c4n3)cc2)CC1 | luciferase |  |  | 0.195 |
